# Test system: Fibroblast
# Test: Multiplex assay against human fibroblast
# Format: toxicity, cell-based
# Method in brief: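 Phenotypes for tubulin, mitochondrial mass and membrane permeability are expressed as per cents of healthy-nucleus cells. Cells were stained live at seeding with Hoechst33342, BioTracker Green Microtubule Cytoskeleton Dye, MitoTracker Red and Annexin V Alexa Fluor 680, then imaged after compound addition on a CQ1 microscope at 37°C and 5% CO2. Machine-learning gating in CellPathfinder separated Hoechst high-intensity objects from normal cells, divided normal cells by nuclear state (healthy, pyknosed, fragmented) and divided pyknosed cells into mitotic or apoptotic.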
# [1] = 12 h, 1 µM, compound concentration 1 uM, replicate 1
# [2] = 12 h, 1 µM, compound concentration 1 uM, replicate 2
# [3] = 12 h, 10 µM, compound concentration 10 uM, replicate 1
# [4] = 12 h, 10 µM, compound concentration 10 uM, replicate 2
# [5] = 24 h, 1 µM, compound concentration 1 uM, replicate 1
# [6] = 24 h, 1 µM, compound concentration 1 uM, replicate 2
# [7] = 24 h, 10 µM, compound concentration 10 uM, replicate 1
# [8] = 24 h, 10 µM, compound concentration 10 uM, replicate 2
# [9] = 48 h, 1 µM, compound concentration 1 uM, replicate 1
# [10] = 48 h, 1 µM, compound concentration 1 uM, replicate 2
# [11] = 48 h, 10 µM, compound concentration 10 uM, replicate 1
# [12] = 48 h, 10 µM, compound concentration 10 uM, replicate 2
compound,measurement,setting,value
Cc1cccc(NC(=O)CN2CCC(c3ccccn3)CC2)c1.Cl.Cl,Population Apoptotic (%),[1],47%
same,Population Fragmented Nuclei (%),[1],16%
same,Population Healthy Nuclei (%),[1],70%
same,Population Hoechst High Intensity Objects (%),[1],4%
same,Population Membrane Permeable-Phenotype (%),[1],0%
same,Population Mitochondria Different-Phenotype (%),[1],6%
same,Population Mitotic Cells (%),[1],52%
same,Population Normal (%),[1],95%
same,Population Pyknosed Nuclei (%),[1],12%
same,Population Tubulin-Different-Phenotype (%),[1],34%
same,Total Cell Count,[1],140
same,Population Apoptotic (%),[2],33%
same,Population Fragmented Nuclei (%),[2],25%
same,Population Healthy Nuclei (%),[2],55%
same,Population Hoechst High Intensity Objects (%),[2],6%
same,Population Membrane Permeable-Phenotype (%),[2],2%
same,Population Mitochondria Different-Phenotype (%),[2],5%
same,Population Mitotic Cells (%),[2],66%
same,Population Normal (%),[2],93%
same,Population Pyknosed Nuclei (%),[2],19%
same,Population Tubulin-Different-Phenotype (%),[2],35%
same,Total Cell Count,[2],232
same,Population Apoptotic (%),[3],59%
same,Population Fragmented Nuclei (%),[3],8%
same,Population Healthy Nuclei (%),[3],78%
same,Population Hoechst High Intensity Objects (%),[3],10%
same,Population Membrane Permeable-Phenotype (%),[3],1%
same,Population Mitochondria Different-Phenotype (%),[3],7%
same,Population Mitotic Cells (%),[3],40%
same,Population Normal (%),[3],89%
same,Population Pyknosed Nuclei (%),[3],13%
same,Population Tubulin-Different-Phenotype (%),[3],36%
same,Total Cell Count,[3],229
same,Population Apoptotic (%),[4],34%
same,Population Fragmented Nuclei (%),[4],45%
same,Population Healthy Nuclei (%),[4],30%
same,Population Hoechst High Intensity Objects (%),[4],2%
same,Population Membrane Permeable-Phenotype (%),[4],6%
same,Population Mitochondria Different-Phenotype (%),[4],10%
same,Population Mitotic Cells (%),[4],65%
same,Population Normal (%),[4],98%
same,Population Pyknosed Nuclei (%),[4],23%
same,Population Tubulin-Different-Phenotype (%),[4],56%
same,Total Cell Count,[4],100
same,Population Apoptotic (%),[5],50%
same,Population Fragmented Nuclei (%),[5],18%
same,Population Healthy Nuclei (%),[5],70%
same,Population Hoechst High Intensity Objects (%),[5],2%
same,Population Membrane Permeable-Phenotype (%),[5],0%
same,Population Mitochondria Different-Phenotype (%),[5],8%
same,Population Mitotic Cells (%),[5],50%
same,Population Normal (%),[5],97%
same,Population Pyknosed Nuclei (%),[5],10%
same,Population Tubulin-Different-Phenotype (%),[5],25%
same,Total Cell Count,[5],134
same,Population Apoptotic (%),[6],40%
same,Population Fragmented Nuclei (%),[6],26%
same,Population Healthy Nuclei (%),[6],53%
same,Population Hoechst High Intensity Objects (%),[6],4%
same,Population Membrane Permeable-Phenotype (%),[6],4%
same,Population Mitochondria Different-Phenotype (%),[6],6%
same,Population Mitotic Cells (%),[6],59%
same,Population Normal (%),[6],95%
same,Population Pyknosed Nuclei (%),[6],19%
same,Population Tubulin-Different-Phenotype (%),[6],30%
same,Total Cell Count,[6],239
same,Population Apoptotic (%),[7],64%
same,Population Fragmented Nuclei (%),[7],11%
same,Population Healthy Nuclei (%),[7],81%
same,Population Hoechst High Intensity Objects (%),[7],7%
same,Population Membrane Permeable-Phenotype (%),[7],0%
same,Population Mitochondria Different-Phenotype (%),[7],11%
same,Population Mitotic Cells (%),[7],35%
same,Population Normal (%),[7],92%
same,Population Pyknosed Nuclei (%),[7],6%
same,Population Tubulin-Different-Phenotype (%),[7],38%
same,Total Cell Count,[7],217
same,Population Apoptotic (%),[8],42%
same,Population Fragmented Nuclei (%),[8],45%
same,Population Healthy Nuclei (%),[8],34%
same,Population Hoechst High Intensity Objects (%),[8],0%
same,Population Membrane Permeable-Phenotype (%),[8],11%
same,Population Mitotic Cells (%),[8],57%
same,Population Normal (%),[8],100%
same,Population Pyknosed Nuclei (%),[8],20%
same,Population Tubulin-Different-Phenotype (%),[8],50%
same,Total Cell Count,[8],105
same,Population Apoptotic (%),[9],80%
same,Population Fragmented Nuclei (%),[9],25%
same,Population Healthy Nuclei (%),[9],63%
same,Population Hoechst High Intensity Objects (%),[9],3%
same,Population Membrane Permeable-Phenotype (%),[9],1%
same,Population Mitochondria Different-Phenotype (%),[9],3%
same,Population Mitotic Cells (%),[9],20%
same,Population Normal (%),[9],96%
same,Population Pyknosed Nuclei (%),[9],11%
same,Population Tubulin-Different-Phenotype (%),[9],28%
same,Total Cell Count,[9],138
same,Population Apoptotic (%),[10],60%
same,Population Fragmented Nuclei (%),[10],31%
same,Population Healthy Nuclei (%),[10],55%
same,Population Membrane Permeable-Phenotype (%),[10],4%
same,Population Mitotic Cells (%),[10],39%
same,Population Pyknosed Nuclei (%),[10],12%
same,Population Tubulin-Different-Phenotype (%),[10],35%
same,Total Cell Count,[10],229
same,Population Apoptotic (%),[11],76%
same,Population Fragmented Nuclei (%),[11],17%
same,Population Healthy Nuclei (%),[11],75%
same,Population Hoechst High Intensity Objects (%),[11],7%
same,Population Membrane Permeable-Phenotype (%),[11],2%
same,Population Mitochondria Different-Phenotype (%),[11],5%
same,Population Mitotic Cells (%),[11],23%
same,Population Normal (%),[11],92%
same,Population Pyknosed Nuclei (%),[11],7%
same,Population Tubulin-Different-Phenotype (%),[11],44%
same,Total Cell Count,[11],238
same,Population Apoptotic (%),[12],28%
same,Population Fragmented Nuclei (%),[12],54%
same,Population Healthy Nuclei (%),[12],39%
same,Population Hoechst High Intensity Objects (%),[12],1%
same,Population Mitochondria Different-Phenotype (%),[12],16%
same,Population Mitotic Cells (%),[12],71%
same,Population Normal (%),[12],98%
same,Population Pyknosed Nuclei (%),[12],6%
same,Population Tubulin-Different-Phenotype (%),[12],61%
same,Total Cell Count,[12],109
